ChEMBL document CHEMBL3124814, “Synthesis and Anti-HCV Activity of 4-Hydroxyamino α-Pyranone Carboxamide Analogues” (ACS Med Chem Lett, 2014)

Assays:
[1] = Cytotoxicity against human HuH7 cells expressing luciferase reporter gene after 3 days by WST-8 assay; type: cell-based, Huh-7
In short: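 LucNeo#2 subgenomic replicon cells, 50,000 cells/mL, pre-incubated 24 h in DMEM/10% FBS/antibiotics/1 mg/mL G418, then exposed 3 days to various compound concentrations without G418.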

[2] = (§1) Selectivity index, ratio of CC50 for human HuH7 cells to EC50 for HCV1b; design: species or system Huh-7
In short: (§2)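 Ratio of CC50 (WST-8 viable cell reduction) to EC50 (luciferase inhibition), both from LucNeo#2 replicon cells treated 3 days with compound in G418-free medium.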

Hepatitis C virus [3] = assay: Antiviral activity against HCV1b infected in human HuH7 cells expressing luciferase reporter gene assessed as reduction of luciferase activity after 3 days; type: functional, organism-based, Hepacivirus hominis; settings: genotype 1b, Huh-7, 72 h
In short: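 Subgenomic HCV replicon cells with luciferase reporter (LucNeo#2), 50,000 cells/mL in DMEM + 10% FBS, antibiotics, 1 mg/mL G418 for 24 h; then 3 days with various compound concentrations in fresh medium lacking G418. Cells PBS-washed, lysed, luciferase read by luminometer; EC50 as concentration giving 50% inhibition of luciferase activity.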

Huh-7 = assay: as §1; in short: as §2
[4] = Cytotoxicity against human NNC2 cells assessed as GAPDH RNA level; type: cell-based
In short: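 NNC#2 full-genome replicon cells, 30,000 cells/mL, 24 h in DMEM/10% FBS/1 mg/mL G418, then 3 days with various concentrations without G418. GAPDH RNA, as cell-viability index, measured by real-time PCR simultaneously with HCV RNA; CC50 derived.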

Hepatitis C virus [5] = assay: Antiviral activity against HCV1b infected in human NNC2 cells assessed as inhibition of viral RNA replication after 3 days by RT-PCR analysis; type: functional, organism-based, Hepacivirus hominis; settings: genotype 1b, NNC2, 72 h
In short: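 Full-genome HCV RNA replicon cells (NNC#2), 30,000 cells/mL, held 24 h in DMEM + 10% FBS + 1 mg/mL G418, then 3 days in fresh G418-free medium with various concentrations.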

Compound	CC50 at 72 h [1] [nM]	Ratio CC50/EC50 [2]	EC50 (Hepatitis C virus [3]) [nM]	Ratio CC50/EC50 (Huh-7)	CC50 [4] [nM]	EC50 (Hepatitis C virus [5]) [nM]	EC90 (Hepatitis C virus [5]) [nM]
Cc1ccccc1NC(=O)c1c(NO)cc(-c2ccccc2)oc1=O	> 20000	37	540				
Cc1ccc(-c2cc(NO)c(C(=O)NCc3ccccc3)c(=O)o2)cc1	> 20000	21.9	910				
CNC(=O)c1c(NO)cc(-c2ccc(C)cc2)oc1=O	> 20000	14.1	1420				
Cc1ccc(NC(=O)c2c(NO)cc(-c3ccc(F)cc3)oc2=O)cc1	> 20000	10.2	1950				
O=C(NCc1ccccc1)c1c(NO)cc(-c2ccc(Cl)cc2)oc1=O	> 20000	29.4	680				
COC(=O)CNC(=O)c1c(NO)cc(-c2ccc(Cl)cc2)oc1=O	> 20000	6.5	3060				
COC(=O)CNC(=O)c1c(NO)cc(-c2ccc(C)cc2)oc1=O	> 20000	5	3990				
Cc1ccc(NC(=O)c2c(NO)cc(-c3ccc(Cl)cc3)oc2=O)cc1	> 20000	14	1430				
CCCNC(=O)c1c(NO)cc(-c2ccccc2)oc1=O	> 20000	44.4	450				
CNC(=O)c1c(NO)cc(-c2ccc(OC)cc2)oc1=O	> 20000	28.6	700				
O=C(Nc1ccc(F)cc1)c1c(NO)cc(-c2ccccc2)oc1=O	> 20000	62.5	320				
O=C(Nc1ccc(Br)cc1)c1c(NO)cc(-c2ccccc2)oc1=O	> 20000	66.7	300				
COC(=O)CNC(=O)c1c(NO)cc(-c2ccc(OC)cc2)oc1=O	> 20000	6.7	2960				
CNC(=O)c1c(-c2ccc(F)cc2)oc2cc(N(CCO)S(C)(=O)=O)c(C3CC3)cc12 [NESBUVIR]	> 20000	57.1	350				
CCC[C@H](NC(=O)[C@@H]1[C@H]2CCC[C@H]2CN1C(=O)[C@@H](NC(=O)[C@@H](NC(=O)c1cnccn1)C1CCCCC1)C(C)(C)C)C(=O)C(=O)NC1CC1 [TELAPREVIR]	> 20000		450	44.4			
O=C(NCCO)c1c(NO)cc(-c2ccc(Cl)cc2)oc1=O	> 20000	5	4000				
O=C(Nc1ccccc1)c1c(NO)cc(-c2ccccc2)oc1=O	11600	33.1	350				
Cc1ccc(-c2cc(NO)c(C(=O)NCCO)c(=O)o2)cc1	> 20000	7.7	2580				
CNC(=O)c1c(NO)cc(-c2ccccc2)oc1=O	> 20000	33.3	600				
COC(=O)c1ccc(NC(=O)c2c(NO)cc(-c3ccccc3)oc2=O)cc1	> 20000	60.6	330				
O=C(Nc1ccc(Cl)cc1)c1c(NO)cc(-c2ccccc2)oc1=O	> 20000	50	400				
O=C(NCCO)c1c(NO)cc(-c2ccc(F)cc2)oc1=O	> 20000	6.7	2980				

Compound	CC50 at 72 h [1] [nM]	Ratio CC50/EC50 [2]	EC50 (Hepatitis C virus [3]) [nM]	Ratio CC50/EC50 (Huh-7)	CC50 [4] [nM]	EC50 (Hepatitis C virus [5]) [nM]	EC90 (Hepatitis C virus [5]) [nM]
CNC(=O)c1c(NO)cc(-c2ccc(F)cc2)oc1=O	> 20000	11.4	1750				
CNC(=O)c1c(NO)cc(-c2ccc(Cl)cc2)oc1=O	> 20000	25.6	780				
Cc1ccc(NC(=O)c2c(NO)cc(-c3ccccc3)oc2=O)cc1	> 20000	111.1	180		> 10000	77	450
COc1ccc(NC(=O)c2c(NO)cc(-c3ccccc3)oc2=O)cc1	> 20000	117.6	170				
O=C(NCCO)c1c(NO)cc(-c2ccccc2)oc1=O	> 20000	13.5	1480				
O=C(NCc1ccccc1)c1c(NO)cc(-c2ccccc2)oc1=O	> 20000	69	290				
COC(=O)CNC(=O)c1c(NO)cc(-c2ccccc2)oc1=O	> 20000	10.9	1840				
Cc1cccc(NC(=O)c2c(NO)cc(-c3ccccc3)oc2=O)c1	> 20000	74.1	270				
O=C(NCc1ccccc1)c1c(NO)cc(-c2ccc(F)cc2)oc1=O	> 20000	16.9	1180				
O=C(Nc1ccccc1)c1c(NO)cc(-c2ccc(F)cc2)oc1=O	10300	9.7	1060				
Cc1ccc(-c2cc(NO)c(C(=O)Nc3ccccc3)c(=O)o2)cc1	> 20000	13.8	1450				
O=C(Nc1ccc(O)cc1)c1c(NO)cc(-c2ccccc2)oc1=O	> 20000	20	1000				
Cc1ccc(NC(=O)c2c(NO)cc(-c3ccc(C)cc3)oc2=O)cc1	> 20000	43.5	460				
COc1ccc(-c2cc(NO)c(C(=O)Nc3ccc(C)cc3)c(=O)o2)cc1	> 20000	12.5	1600				
COc1ccc(-c2cc(NO)c(C(=O)NCCO)c(=O)o2)cc1	> 20000	14.2	1410				
O=C(Nc1ccccc1)c1c(NO)cc(-c2ccc(Cl)cc2)oc1=O	11000	19.6	560				
CC(C)NC(=O)c1c(NO)cc(-c2ccccc2)oc1=O	> 20000	44.4	450				
COc1ccc(-c2cc(NO)c(C(=O)Nc3ccccc3)c(=O)o2)cc1	16200	28.9	560				
COc1ccc(-c2cc(NO)c(C(=O)NCc3ccccc3)c(=O)o2)cc1	> 20000	35.1	570				
COC(=O)CNC(=O)c1c(NO)cc(-c2ccc(F)cc2)oc1=O	> 20000	10.3	1930				
CCNC(=O)c1c(NO)cc(-c2ccccc2)oc1=O	> 20000	20	1000				
O=C(NCCCO)c1c(NO)cc(-c2ccccc2)oc1=O	> 20000	44.4	450				
